Assay outcomes deposited in PubChem by Broad Institute.
Sampled rows, rich in hits. Any-hit rate of the full collection: about 1.9%.
RAD52 anneal inh = RAD52 DNA annealing inhibitors, primary screen, biochemical, FRET, single point, set 2; DNA repair protein RAD52 homolog (Homo sapiens), P43351; 0.46% of 360,000 active; AID 651710, 2012; recombinant RAD52 DNA annealing, FRET fluorescence; inhibition, % at 18.7 µM;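 active = every replicate showing at least 50% inhibition; inconclusive = mean inhibition at least 50% but not in every replicate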
PglD inh = C. jejuni PglD acetyltransferase inhibitors, primary screen, biochemical, DTNB colorimetric, single point; 0.098% of 360,000 active; AID 602405, 2012; purified PglD enzyme, DTNB colorimetric CoA detection; inhibition, % at 12.5 µM; in the data active = inhibition above about 16%, passing the limit was not always enough; inconclusive = no clear call, values can overlap the other calls
Cneo AK release = Cryptococcus neoformans cell lysis inducers, primary screen, AK release luminescence, single concentration; C. neoformans lysis, adenylate kinase release luminescence, 4 h; normalised: neutral wells 0, clomiphene wells 100; lysis activity, % at 15 µM; 0.2% of 360,000 active; AID 651654, 2012;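 active = mean lysis activity across replicates of at least 80%, whatever share of replicates individually reach that level; inactive = mean lysis activity below 80%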
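Signal: Adenylate kinase release luminescence | Assay system: Log-phase Cryptococcus neoformans yeast cells | Input: Cells at 5 × 10^6 per mL | Buffer or medium: Fresh YPD growth medium | Compound: Single dose | Schedule: Static 4 h at 37 °C with compound, 1 h detection | Controls: Clomiphene | Read-out: Luminescence rise reflecting yeast cell lysis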
RAD54 inh = inhibitors of human RAD54 branch migration, primary screen, biochemical, fluorescence, single point | DNA repair and recombination protein RAD54-like (Homo sapiens), Q92698 | RAD54 Holliday junction branch migration, FAM/BHQ fluorescence | inhibition, % at 10.4 µM | 0.14% of 360,000 active | AID 602329, 2012;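 active = mean normalized replicate activity at least 40 and at least half of replicates scoring 40 or more; inconclusive = only one of the two criteria met; inactive = mean below 40 and under half of replicates reaching 40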;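 also: inhibitors cause a drop in the FAM fluorescence signal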
Target sequence (Q92698 whole entry, looked up): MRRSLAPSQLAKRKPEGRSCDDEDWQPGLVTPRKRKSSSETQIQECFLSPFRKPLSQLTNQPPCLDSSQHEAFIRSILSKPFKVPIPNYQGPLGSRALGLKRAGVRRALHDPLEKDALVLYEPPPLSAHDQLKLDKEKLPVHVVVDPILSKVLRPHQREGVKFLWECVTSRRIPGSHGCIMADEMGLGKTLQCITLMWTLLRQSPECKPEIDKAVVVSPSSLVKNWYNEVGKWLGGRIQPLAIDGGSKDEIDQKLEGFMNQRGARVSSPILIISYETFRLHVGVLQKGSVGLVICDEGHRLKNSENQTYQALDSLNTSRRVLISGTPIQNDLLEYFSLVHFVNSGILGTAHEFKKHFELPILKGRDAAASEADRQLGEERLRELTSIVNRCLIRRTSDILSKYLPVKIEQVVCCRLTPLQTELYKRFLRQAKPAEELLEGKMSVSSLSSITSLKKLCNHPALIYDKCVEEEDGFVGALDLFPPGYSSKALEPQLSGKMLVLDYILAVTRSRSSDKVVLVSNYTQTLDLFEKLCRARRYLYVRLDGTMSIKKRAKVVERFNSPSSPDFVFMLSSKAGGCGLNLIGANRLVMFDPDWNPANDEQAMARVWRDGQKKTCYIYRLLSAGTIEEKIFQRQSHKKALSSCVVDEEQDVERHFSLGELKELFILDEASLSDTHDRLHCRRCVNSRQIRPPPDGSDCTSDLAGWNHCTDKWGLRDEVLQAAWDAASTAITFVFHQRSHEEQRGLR
Ecoli rRNA inh = reduced GFP signal of wild-type E. coli, primary screen, bacterial rRNA inhibitor project, GFP/RFP fluorescence, OD600, single point; E. coli WT GFP vs humanized-ribosome RFP mutants, 24 h; hits give low values; DMSO median 0, no signal -100; GFP signal change (wild-type ribosome), % (test concentration not listed); 1.6% of 350,000 active;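 active = significant combined selectivity score with lowered wild-type GFP, culture density cut under 30%, mutant RFP and density less affected; inactive = any of these conditions unmet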
Rad54 DNA ctr = DNA binding of candidate compounds, dose response, artefact control for RAD54 inhibitor project, biochemical, fluorescence polarization, cherry-pick; 8% of 460 active; AC50, µM (top dose mostly 35 µM); shares compounds with RAD54 inh; Acridine orange-DNA displacement, 20 min;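 active = signal drop giving an AC50 within twice the top valid tested concentration of each sample, actives reach about 35 µM in these data; inactive = activity opposite to expected, plus the rest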;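 also: polarization loss reports compound binding to salmon sperm DNA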
DNA binder FP = DNA-binding compounds via dye displacement, dose response, artefact control for RAD52 inhibitor project, biochemical, fluorescence polarization, cherry-pick; 8% of 1,000 active; Salmon sperm DNA/acridine orange FP displacement; AC50, µM; shares compounds with RAD52 anneal inh;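 active = fitted half-maximal concentration for signal loss at or below twice the highest dose tested, in every separate run, actives reach about 64 µM in these data; inconclusive = runs disagree, or flat partial signal loss, or poor fit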
Numbers stand for hits; 0 = inactive; ? = inconclusive; - = no result given; ! = a repeat was not active.

SMILES	RAD52 anneal inh	PglD inh	Cneo AK release	RAD54 inh	Ecoli rRNA inh	Rad54 DNA ctr	DNA binder FP
CC[C@@H]1C/C=C\C[C@H](c2ccc(OC)cc2OC)NC(=O)[C@@H](C)CC(=O)N1	-	-	-	-	0	-	-
CO[C@H]1CN(C)C(=O)c2cc(NC(C)=O)ccc2OC[C@H](C)N(C(=O)C2CC2)C[C@@H]1C	0	0	0	0	0	-	-
CCCNC(=O)C[C@@H]1C[C@H]2c3cc(NC(=O)C4CCOCC4)ccc3O[C@H]2[C@@H](CO)O1	0	0	0	0	0	-	-
CCOc1ccc(Nc2c3ccccc3nc3ccccc23)cc1	85.4	0	0	106.3	0	26.6µM	0
CCN(CC)CCNc1ccc(CO)c2sc3ccccc3c(=O)c12	54.1	0	0	100.2	0	29.3µM	21.9µM
Cc1ccc(C)c(CSCc2nc3ccccc3[nH]2)c1	0	0	0	0	0	-	-
Cc1cc(N2CCN(C)CC2)nc2ccc(NC(=S)NCCCN3CCc4ccccc4C3)cc12	100.3	0	0	80.2	0	0	0
CN(C)CCNC(=O)c1cccc(-c2cnc3c(NC=O)cc(-c4ccc(S(C)(=O)=O)cc4)cn23)c1	95.7	0	0	65.0	0	0	0
COc1cc(C(=O)NC2CCN(C)CC2)ccc1Nc1ncc2c(n1)N(C1CCCCC1)CCC(=O)N2C	96.9	0	0	78.2	0	0	0
O=C1CSc2ccc(S(=O)(=O)NCc3ccc(F)cc3)cc2N1	0	0	0	0	0	-	-
C[C@H](CO)N1C[C@H](C)[C@@H](CN(C)S(=O)(=O)c2ccc(F)cc2)Oc2ccc(NS(=O)(=O)c3ccc(Cl)cc3)cc2C1=O	0	0	0	0	0	-	-
CCN1CCc2c(sc(NC(=O)c3ccc(C(=O)c4ccccc4)cc3)c2C(N)=O)C1	0	0	0	?	0	0	-
COc1ccc2c3c(n(C)c2c1)[C@H](CO)N(C(=O)C1CCCC1)CC31CN(C(=O)CC2CC2)C1	0	-	-	-	0	-	-
CN(C)CCCNc1c2ccccc2nc2ccccc12	86.7	0	0	99.2	0	7.56µM	9.35µM
CCNC(=O)Nc1ccc2c(c1)C(=O)N(C)[C@@H]1CC[C@H](CC(=O)NCCN3CCCC3)O[C@H]1CO2	-	0	0	0	0	-	-
CCN1CCN(c2ccc(NC(=O)c3cc4ccccc4cc3OC)cc2C)CC1	83.4	0	0	53.5	0	0	0
COc1ccc(Nc2nc(NCC3CCCO3)c3ccccc3n2)c(OC)c1 (stereo not given)	54.1	0	0	?	0	0	0
Cc1ccc2nc(Cl)c3cc(C(=O)NCCCN4CCCC4)sc3c2c1	79.1	0	0	78.6	0	0	48.5µM
COc1ccc(OCC(=O)N2CCc3ccccc3C2)cc1	0	0	0	0	0	-	-
COc1cccc(-c2cc3nc(NCCN4CCCC4)n(C)c(=O)c3s2)c1	89.0	0	0	69.8	0	0	0
Cc1ccc2sc(N(CCCN(C)C)C(=O)c3ccc(S(=O)(=O)N(C)C)cc3)nc2c1C	0	-	-	-	0	-	-
C(=N\Nc1nc(N2CCCC2)nc(N2CCCC2)n1)/c1ccccc1OCc1ccccc1	0	0	0	0	0	-	-
CN(C)CCNc1ncnc2sc(-c3ccccc3)cc12	58.6	0	0	67.3	0	0	0
COc1ccc(S(=O)(=O)Nc2ccc3c(c2)C(=O)N(C)C[C@@H](OC)[C@H](C)CN(C)[C@H](C)CO3)cc1	0	0	0	0	0	-	-
COc1ccc(NC(=O)O/N=C/c2ccccc2)cc1	0	0	0	0	0	-	-
SMILES	RAD52 anneal inh	PglD inh	Cneo AK release	RAD54 inh	Ecoli rRNA inh	Rad54 DNA ctr	DNA binder FP
CCN(CC)Cc1cc(Nc2ccnc3cc(Cl)ccc23)ccc1O	87.9!	0	0	74.7!	-	0	0
CN(C)CCCN1C(=O)c2cccc3cccc(c23)C1=O	58.5	0	0	102.1	0	0	0
O=S(=O)(c1cc(F)ccc1F)N1CCC2(CC1)OCCO2	0	0	0	0	0	-	-
Cc1[nH]ccc2cc3nc4ccccc4c3cc12	100.9	0	0	83.4	-	0	?
c1ccc(-c2nc(C3CCCCC3)no2)cc1	-	0	0	0	-	-	-
Cn1c(NCCN2CCCC2)nc2cc(-c3ccccc3)sc2c1=O	52.4	0	0	?	0	0	0
c1ccc(CNc2c3ccccc3nc3ccccc23)cc1	83.6	0	0	83.4	0	28.9µM	?
COc1cccc(-c2cc(NC=O)c3ncc(-c4cccc(C(=O)NCCN(C)C)c4)n3c2)c1	94.2	0	0	81.0	0	0	0
CCN(CC)CCNC(=S)Nc1ccc2nc(N3CCN(CC)CC3)cc(C)c2c1	92.5	0	0	78.7	0	0	0
COc1ccc2c(c1)c(C(C)=O)c(C)n2-c1ccc(C(C)=O)cc1	0	0	0	0	0	-	-
Cc1ccc(-c2nc(NCCCN(C)C)c3ccccc3n2)cc1	83.7	0	0	82.8	0	0	0
CC(C)CC#Cc1ccc([C@H]2[C@@H](CO)N3C(=O)CN(C(=O)Cc4ccccc4)C[C@@H]23)cc1	0	-	-	-	0	-	-
OC(CN1CCCCC1)Cn1c2ccc(Cl)cc2c2cc(Cl)ccc21 (stereo not given)	59.1	0	0	54.5	0	0	0
Cc1onc(-c2ccccc2)c1C(=O)NC(=S)NNC(=O)c1ccco1	0	0	0	0	0	-	-
CC(=O)Nc1cc(-c2ccc(N3CCN(C)CC3)cc2)cn2c(-c3ccc(S(C)(=O)=O)cc3)cnc12	73.3	0	0	104.1	0	0	0
O=S(=O)(Nc1nc2ccccc2nc1NCCO)c1cccc(Cl)c1	-	0	0	0	-	-	-
N=c1c(C(=O)NCCN2CCOCC2)cc2c(=O)n3ccccc3nc2n1CCCN1CCOCC1	77.0	0	0	56.8	0	0	0
CCn1c(CNC(=O)c2ccccc2F)cc2ccccc21	0	0	0	0	0	-	-
COc1cccc(-c2cnc3c(c2)C(=O)N([C@@H](C)CO)C[C@@H](C)[C@H](CN(C)C(=O)Nc2ccccc2F)O3)c1	0	-	-	-	0	-	-
CCCN1CCN(CCCNC(=S)Nc2ccc3nc(N4CCN(CC)CC4)cc(C)c3c2)CC1	99.4	0	0	109.8	0	0	0
CCN1CCN(c2cc(C)c3cc(NC(=S)NCCCN4CCc5ccccc5C4)ccc3n2)CC1	105.7	0	0	98.4	0	0	0
